Measurements: PubChem BioAssay AID463147 (The Scripps Research Institute Molecular Screening Center, 2010)
Activity calls are given as the source filed them.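 How the source made its calls: active means fold change below 0.7, the computed hit cutoff; inactive means the rest.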

Biological target: Nuclear receptor ROR-gamma (Homo sapiens) (UniProt P51449)
Test: RORγ-driven luciferase suppression – cell-based, luminescence, single concentration, HEK293T GAL4-RORg, selectivity assay for RORA inverse agonist project, late-stage follow-up (AID 463147)
Settings: HEK293T GAL4-RORg LBD luciferase reporter, 18-24 h; at 10 µM; active compounds read low
In short: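 Signal: Luciferase luminescence from UAS reporter | Assay system: HEK293T cells co-transfected with GAL4 DBD–RORγ LBD fusion plus UAS-luciferase reporter | Incubation: 20 h compound exposure, cells replated 24 h post-transfection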

Sequence of Nuclear receptor ROR-gamma (Homo sapiens) (P51449 whole entry, looked up, the tested form may be a part): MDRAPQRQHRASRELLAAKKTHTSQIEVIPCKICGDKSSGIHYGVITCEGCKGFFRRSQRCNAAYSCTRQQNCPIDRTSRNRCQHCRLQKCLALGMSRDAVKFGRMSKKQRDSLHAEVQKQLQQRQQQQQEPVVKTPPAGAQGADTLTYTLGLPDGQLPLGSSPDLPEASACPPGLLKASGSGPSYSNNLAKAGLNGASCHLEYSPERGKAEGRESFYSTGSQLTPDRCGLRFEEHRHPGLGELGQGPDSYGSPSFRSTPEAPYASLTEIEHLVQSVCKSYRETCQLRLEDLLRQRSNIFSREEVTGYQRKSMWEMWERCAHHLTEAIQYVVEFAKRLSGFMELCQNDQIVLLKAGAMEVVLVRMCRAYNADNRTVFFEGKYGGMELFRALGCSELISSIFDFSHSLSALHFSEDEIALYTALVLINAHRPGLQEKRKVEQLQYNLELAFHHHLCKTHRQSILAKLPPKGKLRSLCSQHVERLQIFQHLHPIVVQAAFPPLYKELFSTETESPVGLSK

SMILES | fold change
O=C(Nc1ccc(C(O)(C(F)(F)F)C(F)(F)F)cc1)c1ccc(F)cc1Cl | 0.974 (inactive)
O=C(Nc1ccc(C(O)(C(F)(F)F)C(F)(F)F)cc1)c1ccccc1C(F)(F)F | 0.897 (inactive)
O=S(=O)(Nc1ccc(C(O)(C(F)(F)F)C(F)(F)F)cc1)c1cccs1 | 0.91 (inactive)
O=C(Nc1ccc(C(O)(C(F)(F)F)C(F)(F)F)cc1)c1ccc(F)cc1F | 1.23 (inactive)

Other lines, results leading:

fold change | SMILES
0.873 (inactive) | O=C(Nc1ccc(C(O)(C(F)(F)F)C(F)(F)F)cc1)c1ccc(Cl)cc1
1.06 (inactive) | O=C(Nc1ccc(C(O)(C(F)(F)F)C(F)(F)F)cc1)c1c(F)cccc1F
